The IC50 is the concentration that inhibits the measured activity by half. A higher IC50 goes with a need for much substance. One may read the LD50 as the dose at which mortality reaches 50%. High values mean lower toxicity, low ones greater toxicity.

In series [1] the target is T1, Amine oxidase [flavin-containing] B (Rattus norvegicus, UniProt P19643).
T1 sequence (P19643 whole entry): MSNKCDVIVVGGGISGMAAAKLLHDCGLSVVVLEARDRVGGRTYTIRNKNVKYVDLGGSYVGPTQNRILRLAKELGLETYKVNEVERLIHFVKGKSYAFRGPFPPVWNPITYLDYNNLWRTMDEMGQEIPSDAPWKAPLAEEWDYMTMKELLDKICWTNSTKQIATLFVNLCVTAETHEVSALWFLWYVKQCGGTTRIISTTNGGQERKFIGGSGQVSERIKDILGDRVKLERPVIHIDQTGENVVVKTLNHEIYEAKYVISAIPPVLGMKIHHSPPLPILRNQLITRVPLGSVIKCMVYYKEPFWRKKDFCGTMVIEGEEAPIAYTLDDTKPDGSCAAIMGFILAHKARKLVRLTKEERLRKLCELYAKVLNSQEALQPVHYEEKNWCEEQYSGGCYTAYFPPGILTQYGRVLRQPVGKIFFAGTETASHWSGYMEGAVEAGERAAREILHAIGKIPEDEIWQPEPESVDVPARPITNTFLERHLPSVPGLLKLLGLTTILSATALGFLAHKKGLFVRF
Nature of the series: Inhibitory concentration for rat liver Monoamine oxidase B using beta-phenylethylamine.

In series [2] the target is T2, Amine oxidase [flavin-containing] A (Rattus norvegicus, UniProt P21396).
T2 sequence (P21396 whole entry): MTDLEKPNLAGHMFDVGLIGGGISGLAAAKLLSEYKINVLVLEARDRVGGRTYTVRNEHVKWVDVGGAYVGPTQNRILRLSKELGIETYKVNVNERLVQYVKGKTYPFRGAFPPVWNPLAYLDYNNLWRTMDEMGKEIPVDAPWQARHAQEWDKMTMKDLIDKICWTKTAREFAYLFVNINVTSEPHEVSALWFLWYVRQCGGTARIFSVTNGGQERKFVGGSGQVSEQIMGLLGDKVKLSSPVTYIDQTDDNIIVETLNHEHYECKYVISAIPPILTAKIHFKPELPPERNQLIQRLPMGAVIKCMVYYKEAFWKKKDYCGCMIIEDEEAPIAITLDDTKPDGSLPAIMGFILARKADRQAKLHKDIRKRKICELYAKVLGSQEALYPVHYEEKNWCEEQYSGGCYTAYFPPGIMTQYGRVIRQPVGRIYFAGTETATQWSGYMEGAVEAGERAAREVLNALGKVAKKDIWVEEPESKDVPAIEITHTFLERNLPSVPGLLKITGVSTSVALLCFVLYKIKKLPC
Nature of the series: Inhibitory concentration for rat liver Monoamine oxidase A using 5-hydroxytryptamine.

The nature of series [3]: Intraperitoneal lethal dose was measured in Mus musculus. The settings on record: ip. Format: ADME. In outline:
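Acute toxicity was tested in Swiss white Mus musculus. Five scaled doses were given intraperitoneally, 10 animals per dose.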

Series [4] has as its target T3, Primary amine oxidase (Pisum sativum, UniProt Q43077).
T3 sequence (Q43077 whole entry): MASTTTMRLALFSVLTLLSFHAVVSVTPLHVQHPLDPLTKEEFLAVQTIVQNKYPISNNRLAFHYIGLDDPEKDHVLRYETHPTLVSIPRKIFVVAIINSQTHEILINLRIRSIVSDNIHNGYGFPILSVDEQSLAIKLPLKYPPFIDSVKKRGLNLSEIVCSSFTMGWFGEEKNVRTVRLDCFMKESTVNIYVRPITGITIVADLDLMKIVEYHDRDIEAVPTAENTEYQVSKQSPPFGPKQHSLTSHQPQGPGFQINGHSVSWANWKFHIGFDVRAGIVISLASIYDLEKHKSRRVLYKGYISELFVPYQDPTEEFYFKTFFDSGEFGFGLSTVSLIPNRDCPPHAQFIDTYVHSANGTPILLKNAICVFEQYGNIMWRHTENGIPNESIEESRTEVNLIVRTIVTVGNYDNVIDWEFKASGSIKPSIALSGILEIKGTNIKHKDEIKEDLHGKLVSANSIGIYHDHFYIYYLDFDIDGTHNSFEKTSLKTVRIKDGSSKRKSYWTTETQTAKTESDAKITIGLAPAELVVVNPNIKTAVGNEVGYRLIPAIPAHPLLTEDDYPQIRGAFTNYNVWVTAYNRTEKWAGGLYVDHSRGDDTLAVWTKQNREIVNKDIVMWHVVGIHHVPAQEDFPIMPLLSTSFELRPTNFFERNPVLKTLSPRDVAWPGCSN
Briefly: Inhibition of putrescine binding to Pea seedling amine oxidase. Further details: species or system Lathyrus oleraceus. The procedure, abridged: (§1)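 Enzyme sources: BAO from commercial porcine serum; DAO porcine kidney enzyme; PSAO from homogenate of 8-day-old pea seedlings in 0.1 M phosphate pH 7.4, cleared by two centrifugations. Substrate at saturating 1 mM (benzylamine for BAO, putrescine for DAO/PSAO). Activity read as H2O2 production by 4-aminoantipyrine method. IC50 from five inhibitor concentrations, each in duplicate, averaged.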

In series [5] the target is T4, Peroxisomal primary amine oxidase (Pichia angusta, UniProt P12807).
T4 sequence (P12807 whole entry): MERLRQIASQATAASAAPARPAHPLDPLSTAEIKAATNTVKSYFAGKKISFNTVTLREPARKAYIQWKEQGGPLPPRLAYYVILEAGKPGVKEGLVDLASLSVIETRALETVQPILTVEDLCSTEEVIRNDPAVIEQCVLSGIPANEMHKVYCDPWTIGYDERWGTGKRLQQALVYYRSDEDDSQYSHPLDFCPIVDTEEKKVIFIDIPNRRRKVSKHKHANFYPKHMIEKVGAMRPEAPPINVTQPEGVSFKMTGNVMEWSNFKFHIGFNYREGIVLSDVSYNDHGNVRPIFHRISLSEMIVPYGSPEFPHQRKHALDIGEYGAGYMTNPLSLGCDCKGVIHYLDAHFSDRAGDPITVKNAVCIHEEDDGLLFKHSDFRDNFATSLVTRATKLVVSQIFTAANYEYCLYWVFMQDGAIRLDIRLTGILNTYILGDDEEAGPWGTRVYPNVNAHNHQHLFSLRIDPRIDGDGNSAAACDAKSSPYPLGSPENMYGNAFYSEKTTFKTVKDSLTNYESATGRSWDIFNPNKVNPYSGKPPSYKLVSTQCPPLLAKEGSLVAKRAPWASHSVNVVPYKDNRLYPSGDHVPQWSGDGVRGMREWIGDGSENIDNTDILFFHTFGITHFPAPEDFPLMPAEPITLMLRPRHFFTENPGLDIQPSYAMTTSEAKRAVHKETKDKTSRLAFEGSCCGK
Nature of the series: (§2) Inhibition of beta-phenylethylamine binding to Hansenula polymorpha amine oxidase. Further details: species or system Ogataea angusta.

In series [6] the target is T4, Peroxisomal primary amine oxidase. The series is described as §2. In outline:
(§3)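 Enzyme: HPAO from Hansenula polymorpha NCYC-495 grown 24 h with glucose, 1 µM CuSO4 and methylamine, then homogenized in 0.1 M phosphate pH 7.4 and centrifuged. Substrate beta-phenylethylamine at saturating 1 mM. IC50 means from five inhibitor concentrations tested in duplicate.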

The target is the same in series [7]. Nature of the series: Inhibition of phenylethylamine binding to Hansenula polymorpha amine oxidase. The procedure, abridged: as §3
The target of series [8] is T3, Primary amine oxidase. Briefly: Inhibition of putrescine binding to pea seedling amine oxidase. Further details: species or system Lathyrus oleraceus. The procedure, abridged: as §1

On to `CNc1cncc(NC)c1CN`, for which the half-maximal inhibitory concentration (IC50) in series [1] is above 170 µM; in series [2], 170 µM.
`Cl.Cl.NCc1c(OCCCCO)cncc1OCCCCO` gave a median lethal dose (LD50) in series [3] above 500 mg/kg.
On to `CCNc1cnccc1CN`, for which the IC50 in series [1] is above 170 µM; on Primary amine oxidase [4] it was 9.3 µM; in series [2], 300 µM; in series [5], 87 µM.
Take `NCc1ccncc1NC1CCCCC1`: the IC50 in series [1] was above 100 µM; in series [2] it was above 100 µM; in series [5], above 1000 µM.
In the case of `NCc1ccncc1NC1CCCC1`, the IC50 in series [1] is above 100 µM; in series [2] it was above 100 µM; in series [5], 700 µM.
For `Cl.Cl.NCc1c(OCCO)cncc1OCCO.O.O.O`, the results for the IC50 in series [1] and in series [2] were above 1000 µM and above 1600 µM, respectively. The molecule further had an LD in series [3] above 600 mg/kg.
Consider `CNc1cncc(N(C)C)c1CN`, for which the IC50 amounted to 250 µM in series [1], 17 µM at Primary amine oxidase [4], 44 µM in series [2] and 100 µM in series [5].
Regarding `CCNc1ccccc1CN`, the IC50 is above 100 µM in series [1], 1500 µM in series [6] and above 100 µM on Primary amine oxidase [4].
As to `CCCNc1cncc(N(C)CCC)c1CN`, the IC50 in series [1] was 20 µM; in series [2], 10 µM.
Take `CCOc1cncc(OCc2ccccc2)c1CN`: the half-inhibitory concentration (IC50) in series [1] was determined as 1000 µM; in series [2] it was 630 µM.
Turning to `NCc1ccncc1NC1CC1`, the IC50 was 90 µM in series [1], above 100 µM in series [2] and above 1000 µM in series [5].
Molecule `CC(C)(C)Sc1cncc(SC(C)(C)C)c1CN` displayed a half-maximal inhibitory concentration (IC50) in series [1] above 1000 µM.
With `CCOc1cncc(OCC)c1CN.Cl.Cl`, the IC50 was above 1000 µM in series [1], 330 µM on Primary amine oxidase [4], above 1600 µM in series [2] and above 1000 µM in series [5]. The molecule further showed an LD50 in series [3] of 342 mg/kg.
For `CCSc1cncc(SCC)c1CN`, the concentration for half-maximal inhibition (IC50) in series [1] was above 1000 µM.
In the case of `NCc1ccncc1NCC1CCCCC1`, the values for the IC50 in series [1], in series [2] and in series [5] were 70 µM, 95 µM and 540 µM, respectively.
For the molecule `NCc1ccncc1NC1CCCCCC1`, the half-maximal inhibitory concentration (IC50) was above 100 µM in series [1], 1000 µM at Primary amine oxidase [4], 150 µM in series [2] and above 300 µM in series [5].
With `NCc1ccncc1N`, the 50% inhibitory concentration (IC50) in series [1] and in series [2] was above 2000 µM in each case.
In the case of `CC(C)Nc1cnccc1CN`, the IC50 in series [1] was 2000 µM; in series [2], 2200 µM; in series [5] it was above 1000 µM.
Consider `CNc1cnccc1CN`, for which the concentration for half-maximal inhibition (IC50) in series [1] was above 170 µM; in series [2] it was 420 µM; in series [7], 53 µM; at Primary amine oxidase [8], 0.71 µM.
With `CCNc1cncc(N(C)CC)c1CN`, the 50% inhibitory concentration (IC50) in series [1] was 300 µM; at Primary amine oxidase [4] it was 55 µM; in series [2] it was 63 µM; in series [5] it was 350 µM.
For the molecule `NCc1ccncc1N(C1CCCC1)C1CCCC1`, the IC50 in series [1] is above 100 µM; in series [2], above 100 µM; in series [5], above 1000 µM.
As to `CNc1ccccc1CN`, the concentration for half-maximal inhibition (IC50) in series [1] was above 100 µM; at Primary amine oxidase [4], above 100 µM; in series [5], 750 µM.

Values taken from ChEMBL document CHEMBL1141879, “Alkylamino derivatives of 4-aminomethylpyridine as inhibitors of copper-containing amine oxidases” (J Med Chem, 2005).
